Screening data from PubChem.
An excerpt weighted towards active compounds, which were near 3.7% of everything screened.
Myeloid diff 2 – induction of myeloid progenitor differentiation, primary screen, cell-based, flow cytometry, MLPCN library; ER-HoxA9 myeloid progenitors, lysozyme-GFP differentiation; calls only at 10 µM; AID 624256, 2012; actives 1% (n = 360,000);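 active means normalized GFP-positive differentiation at or above the plate's own cutoff, the solvent-only control mean plus 3 SD; inconclusive means no clear call, values can overlap the other calls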;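 further: cells exposed to compound for four days before flow analysis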
MC4R antag cAMP – MC4R antagonists of cAMP signaling, primary screen, cell-based, TR-FRET, antagonist arm of biased-ligand search; MC4R-expressing cells, MTII-stimulated cAMP, LANCE TR-FRET; inhibition, % at 6.5 µM; actives 0.48% (n = 360,000);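 active means inhibition above its plate's cutoff, the mean of tested wells on that plate plus 3 SD, cut at about 29% in these data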
Target sequence (P32245 whole entry, looked up): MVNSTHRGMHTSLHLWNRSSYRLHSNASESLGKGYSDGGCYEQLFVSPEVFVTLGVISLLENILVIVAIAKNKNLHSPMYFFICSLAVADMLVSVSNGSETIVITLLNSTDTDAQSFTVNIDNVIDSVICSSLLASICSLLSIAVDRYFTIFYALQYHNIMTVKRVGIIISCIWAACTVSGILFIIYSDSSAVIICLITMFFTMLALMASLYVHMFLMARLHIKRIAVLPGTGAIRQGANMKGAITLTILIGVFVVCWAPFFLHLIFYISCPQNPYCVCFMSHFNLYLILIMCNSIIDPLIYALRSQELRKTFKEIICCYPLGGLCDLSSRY
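Assay system: U2OS cells stably expressing human melanocortin 4 receptor (MC4R) / Dosing: 6.5 µM / Timing: compound 30 min, challenge 1 h, detection 1 h / Measured by: Eu-cAMP/anti-cAMP TR-FRET, emission 671 nm / Replicates: singlicate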
MC4R barr agon – MC4R agonists recruiting beta-arrestin, primary screen, cell-based, luminescence, agonist arm of biased-ligand search; Melanocortin receptor 4 (Homo sapiens), P32245; U2OS MC4R beta-arrestin complementation; percent of melanotan II response, DMSO zero; activation, % at 8.9 µM; actives 0.98% (n = 360,000);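 active means activation above a per-plate cutoff, the mean activation of sample wells on that plate plus 3 SD, cut at about 8% in these data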
Granule exo inh – LAMP-1 surface exposure blockers, TALL-104 cells – cell-based, flow cytometry, MLPCN library, primary screen; TALL-104 LAMP-1 surface exposure; cells stimulated with thapsigargin and PMA; inhibition, % at 10 µM; actives 0.66% (n = 360,000); AID 651702, 2012;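 active means inhibition above about 55%, limit read from the data; inconclusive means no clear call, values can overlap the other calls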
EBI2 antag – EBI2 receptor antagonists, beta-arrestin recruitment, primary screen, cell-based, luminescence, 7a,25-OHC stimulation, uHTS; G-protein coupled receptor 183 (Homo sapiens), P32249; inhibition, % at 5 µM; 7a,25-OHC stimulated; actives 0.81% (n = 360,000); in the data active means inhibition above about 38%;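 further: enzyme fragment complementation signal reports receptor beta-arrestin coupling in cells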
Each line names hits and unclear results; the compound was inactive in the other large screens.

CCCn1c(N)c(C(=O)COC(=O)c2cccc(S(=O)(=O)N3CCOCC3)c2)c(=O)[nH]c1=O	none
Cc1sc2nc(CSc3nc4ccccc4c(=O)n3CCCN3CCOCC3)[nH]c(=O)c2c1C	Myeloid diff 2 active
CCN(CC)CCN1C(=O)/C(=C\c2ccc(Cl)c([N+](=O)[O-])c2)SC1=Nc1ccc(OC)cc1	Granule exo inh 93, EBI2 antag 73 (no result: Myeloid diff 2)
CC(C)CNC(=O)c1ccc(-c2ccc(F)c(F)c2)c2ccoc12	none
Cc1cc(N2CCCC2)ccc1/C=C1/C(=O)N(C)C(=S)N1C	Myeloid diff 2 active
Cc1cc(C)c(S(=O)(=O)NCC23C=CC(O2)C2C(=O)N(c4ccccc4)C(=O)C23)c(C)c1 (stereo not drawn)	Granule exo inh 77
CNC(=S)N1N=C(c2ccc(Br)cc2)CC1c1ccc(N(C)C)cc1 (stereo not drawn)	EBI2 antag 93.5
Cc1[nH]n(-c2ccccc2)c(=O)c1C=NC1CCCCC1	none
CSc1nsc(/C=C/Nc2ccc(Cl)cc2)c1C#N	Myeloid diff 2 active
CS(=O)(=O)NN1C(=O)c2ccccc2NC1c1c[nH]c2ccccc12 (stereo not drawn)	Myeloid diff 2 active
CCN1CCN(CCCNC(=O)c2ccc(/C=C3/Oc4ccccc4N(Cc4cccc(C)c4)C3=O)cc2)CC1	none
C#CCOCCOCCOCCNc1nc(N2CCN(C(=O)C([C@@H](C)CC)n3cc(C(N)Cc4ccc(O)cc4)nn3)CC2)nc(N2CCN(C(=O)[C@H](CCC(=O)O)n3cc(C(N)Cc4ccc(O)cc4)nn3)CC2)n1 (stereo partly drawn)	Granule exo inh 64
CCCCCCC(=O)N(O)C1CC(=O)N(c2ccc(F)cc2)C1=O (stereo not drawn)	none
COc1ccc(/C(C)=N/NC(=O)c2ccc(CSc3cccc4cccnc34)cc2)cc1OC	none
CCCCNC(=O)CO/N=C(\C)c1cc2ccccc2o1	Myeloid diff 2 active
N#CC(C#N)=c1ccc2c(c1)N1C3=C(CCCC3)CC3CCCCC31N=2 (stereo not drawn)	Myeloid diff 2 active, Granule exo inh 64
CCOC(=O)C1CCCN(C(=O)c2ccc(SC(F)(F)F)cc2)CC1 (stereo not drawn)	none
Cn1cccc1Cc1nnc(SCC(=O)N2CCCC2)n1CCc1ccccc1	none
CN(Cc1ccccc1)C(=O)COc1cc(Cl)ccc1Cl	none
Cc1nc2scc(C)n2c(=O)c1S(=O)(=O)NCc1ccc(F)cc1	none
Cn1nc(C(=O)NNC(=O)c2cccc(Cl)c2)c2ccccc2c1=O	none
CC(C)(C)c1ccc(C(=O)c2c[nH]c(C(=O)NCc3cccnc3)c2)cc1	none
CC(C)(C)C(=O)/C=C(\N)c1ccccn1	Myeloid diff 2 active
CCCCOc1ccc2c(c1)/C(=C(\C(Cl)=C(Cl)Cl)[N+](=O)[O-])N2	Myeloid diff 2 active
O=C(N/N=C/c1cccc(O)c1)N/N=C/c1cccc(O)c1	Myeloid diff 2 active
O=C1[C@H](Cc2ccccc2)NCC=CC[C@H](c2ccc(Cl)cc2)N1Cc1ccccc1	MC4R barr agon 8.6
O=C(Nc1ccnn1C1CCN(C(=O)c2cccnc2)CC1)c1cccc(F)c1	none
Cc1ccc(S(=O)(=O)N2C[C@H]3n4c(=O)ccc(=O)n4C[C@H](OC(=O)NC4CC4)[C@@]3(O)C2)cc1	Myeloid diff 2 active
Cc1cc(C)c2nc(N(CCCN(C)C)C(=O)c3ccc4c(c3)OCCO4)sc2c1	MC4R barr agon 8.4
COc1ccc(NC(=O)c2cnc(SC)nc2)cc1	none
COc1ccccc1N1CCN(S(=O)(=O)CCNC(=O)CCCc2ccccc2)CC1	none
COc1cc(NC(=S)NC(=O)c2ccccc2F)ccc1NC(=O)c1ccco1	MC4R barr agon 9.1
COc1ccc(N(C)S(=O)(=O)c2cccc(C(=O)N3CCN(S(=O)(=O)c4ccc(C)cc4)CC3)c2)cc1	none
COc1ccc([C@@H]2[C@@H]3C(=O)N(C(C)(C)C)C(=O)[C@@H]3[C@]3(C)C(=O)N(c4ccccc4)C(=O)N23)cc1	Myeloid diff 2 active
CC(=O)c1ccc(N2CCN(C(=O)CN3C(=O)NC4(CCCCC4)C3=O)CC2)c(F)c1	none
O=S(=O)(Nc1nc2ccccc2s1)c1ccc(Br)s1	Myeloid diff 2 active
CCN(CC(=O)Nc1ccccc1-c1ccccc1)Cc1nc2ccccc2c(=O)[nH]1	Myeloid diff 2 active
Cc1ccc(NC(=O)C(=O)NCC2CCCO2)cc1 (stereo not drawn)	none
CC(Oc1ccccc1)C(=O)Nc1nnc(S(=O)(=O)Nc2ccccc2)s1 (stereo not drawn)	none
CC(C)(C)c1ccc(OC(=O)N2CCOCC2)cc1	Myeloid diff 2 active, Granule exo inh inconclusive
O=C(Nc1ccccc1)Nc1ccccc1C(=O)NCC1CC1	none
C#CCOCCOCCOCCNc1nc(N2CCN(C(=O)[C@H](CCCN=C(N)N)n3cc(C(N)[C@@H](C)CC)nn3)CC2)nc(N2CCN(C(=O)[C@H](CCC(=O)O)n3cc([C@@H](N)[C@H](C)CC)nn3)CC2)n1 (stereo partly drawn)	none
CCCOc1ccc(/C=N/NC(=O)CN(c2ccc(OCC)cc2)S(C)(=O)=O)cc1	none
CC(=O)NCC(=O)OCC(=O)c1ccccc1	Myeloid diff 2 active
CC(C)C[C@H](NC(=O)c1[nH]cnc1C(=O)Nc1ccc(CNC(=O)OC(C)(C)C)cc1)C(=O)OC(C)(C)C	none
Cc1ccc(Cn2ccsc2=NC(=O)CCl)cc1	Myeloid diff 2 inconclusive, MC4R barr agon 15
NNc1nc(C(F)(F)F)nc2ccccc12	none
CCOC(=O)C1=C(Cc2ccc(OC)cc2)C(=O)c2ccccc2C1=O	Myeloid diff 2 active, Granule exo inh 105
CC(C)COC(=O)NCC12C=CC(O1)C1C(=O)N(c3ccc(Cl)cc3)C(=O)C12 (stereo not drawn)	Granule exo inh 91
Cc1onc(-c2ccccc2Cl)c1C(=O)NNC(=O)c1ccc(F)cc1	none
O=C1C=CC(=O)N1c1ccc(OC(F)F)cc1	MC4R antag cAMP 37
CC(=O)c1cc2c(cc1NS(=O)(=O)c1ccccc1F)OCO2	none
CN(C)S(=O)(=O)c1ccc(NC(=O)C2CCCN(C(=O)c3ccc(Cl)cc3)C2)cc1 (stereo not drawn)	none
Cc1ccccc1C(=O)Nc1nc(SCc2ccc(Cl)cc2)n[nH]1	MC4R barr agon 8.7
CCc1nc2ccc(C(=O)N3CCN(c4ccccc4F)CC3)cc2nc1CC	none
CC(CC(=O)NCc1ccc(F)cc1)c1ccccc1 (stereo not drawn)	none
O=C(COC(=O)C1CCN(S(=O)(=O)c2ccccc2)CC1)NC(=O)c1ccc(OC(F)F)cc1	none
COc1ccc(Nc2c(-c3ccc(C)cc3)nc3cnccn23)cc1	none
CC(O)[C@H]1CNCCN1CC1(c2ccccc2)CC1 (stereo partly drawn)	none
